Calb FLC: C. albicans growth inhibition with fluconazole, primary screen, CaCi-2 strain, Alamar Blue fluorescence | AID 1979, 2009 | growth inhibition, % (no concentration beside the values) | 0.57% of 300,000 active | C. albicans CaCi-2 (fluconazole-resistant clinical isolate) + fluconazole, 48 h;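 active = growth inhibition above about 58% in most replicates, limit read from the data, passing the limit was not always enough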;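 also: all wells also contain fluconazole at 8 µg/ml as a sub-toxic cotreatment; 0% = median of DMSO wells and 100% = median of geldanamycin control wells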
SKKanGAS inh: S. pyogenes SKKanGAS growth inhibitors in kanamycin, primary screen, streptokinase expression inhibitor project, SKKanGAS strain, BacTiter-Glo luminescence. 6 h. inhibition, % at 7.5 µM. 1.3% of 300,000 active. AID 1662, 2009;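 active = mean replicate score, as percent of positive control median, at least 50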;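 also: strain carries kanamycin resistance gene driven by streptokinase promoter and grows in 40 µg/ml kanamycin; loss of luminescence reflects streptokinase promoter inhibition or plain growth inhibition; 0% = median of DMSO wells and 100% = positive control at its reference dose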
ASAP1 inh: inhibitors of human ASAP1 ArfGAP activity, primary screen, biochemical, fluorescence polarization | ASAP1-stimulated ARF1 GTP hydrolysis, GDP FP detection | inhibition, % at 16.5 µM | 0.19% of 360,000 active | AID 624377, 2012; in the data active = inhibition above about 25%;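 also: 0% = vehicle with enzyme and substrate and 100% = no enzyme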
HGIII-sPLA2 inh: human group III sPLA2 inhibitors, primary screen, biochemical, QFRET, BODIPY PC-A2 liposome substrate; Group 3 secretory phospholipase A2 (Homo sapiens), Q9NZ20; QFRET BODIPY PC-A2 liposome hydrolysis, fluorescence; inhibition, % at 12.2 µM; 0.56% of 370,000 active;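 active = inhibition above mean plus 3 SD of compounds lying within the high and low control bounds, cut at about 19% in these data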;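 also: 0% = median of test compound wells and 100% = no enzyme DMSO wells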
Target sequence (Q9NZ20 whole entry, looked up): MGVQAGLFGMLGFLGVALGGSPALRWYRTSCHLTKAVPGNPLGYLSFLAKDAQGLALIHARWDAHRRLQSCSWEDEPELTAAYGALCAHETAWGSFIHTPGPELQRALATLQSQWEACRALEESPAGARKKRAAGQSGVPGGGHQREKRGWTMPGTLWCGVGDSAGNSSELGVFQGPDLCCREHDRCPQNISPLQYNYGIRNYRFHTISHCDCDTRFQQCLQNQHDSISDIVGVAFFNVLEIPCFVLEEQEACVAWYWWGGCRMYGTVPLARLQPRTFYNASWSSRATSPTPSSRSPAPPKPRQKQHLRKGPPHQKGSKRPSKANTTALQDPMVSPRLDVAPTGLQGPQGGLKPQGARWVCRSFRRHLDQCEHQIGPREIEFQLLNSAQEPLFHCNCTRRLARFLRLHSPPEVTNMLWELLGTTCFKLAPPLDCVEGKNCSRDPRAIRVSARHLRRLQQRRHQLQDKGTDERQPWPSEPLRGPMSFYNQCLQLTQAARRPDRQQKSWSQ
ARFGAP1 inh: inhibitors of rat ARFGAP1 GAP activity, primary screen, biochemical, fluorescence polarization, GDP tracer. AID 651572, 2012. inhibition, % at 16.5 µM. Arfgap1-stimulated ARF1 GTP hydrolysis, GDP FP detection. ADP-ribosylation factor GTPase-activating protein 1 (Rattus norvegicus), Q62848. 0.26% of 360,000 active;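 active = inhibition above a per-plate limit, mean inhibition of low control wells plus 3 SD, cut at about 25% in these data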;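 also: 0% = DMSO wells with enzyme and 100% = wells lacking Arfgap1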
Target sequence (Q62848 1-136 limits assumed): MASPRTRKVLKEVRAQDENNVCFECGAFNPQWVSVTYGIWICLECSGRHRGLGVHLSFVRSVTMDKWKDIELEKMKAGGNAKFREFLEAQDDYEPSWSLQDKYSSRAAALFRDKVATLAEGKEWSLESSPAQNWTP
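Replicates: Single well per compound | Assay system: Truncated rat Arfgap1 GAP domain | Control set: No-Arfgap1 wells (100%) versus DMSO full-reaction wells (0%) | Times: Enzyme reaction 120 min at 25 °C after 20 min preincubation | Reagent: Human ARF1(Δ1-17)-GTP substrate | Measured by: Tracer-displacement fluorescence polarization with EDTA stop, 620/688 nm | Measure: Percent inhibition of Arfgap1-stimulated GTP hydrolysis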
* hit, by the source's call; . = no result shown. Rows were chosen to be rich in hits. Some 2.3% of all compounds tested hit in one or more screens of this group.

SMILES	Calb FLC	SKKanGAS inh	ASAP1 inh	HGIII-sPLA2 inh	ARFGAP1 inh
O=C(Nc1ccc(Cl)cc1)Nc1nnc(SCc2ccc(Cl)cc2)s1	-10	-3	-17	1	-8
COc1ccc(-c2csc(N(CC3CCCO3)C(=O)c3ccco3)n2)cc1 (centres undefined)	98*	-18	6	1	-2
CCOC(=O)c1ccc(-c2ccc(C3Nc4ccccc4C(=O)N3O)o2)cc1 (centres undefined)	91*	14	3	-69	8
Cc1ccc(OCC(=O)NNC(=S)NC(=O)c2ccc(Br)o2)c(C)c1	-14	93*	-1	-2	-6
Cc1ccnc(NC(c2ccccc2)c2ccc3cccnc3c2O)c1 (centres undefined)	.	.	-5	16	0
COC(=O)c1ccc(CN2CC3CC(c4ccccc4)N4CCCC34C2=O)cc1 (centres undefined)	.	.	.	-2	.
Cc1ccc(C)c(NC(=O)CSc2nc3[nH]ncc3c(=O)[nH]2)c1	-25	-6	-8	1	5
CNc1cc(CSC)nc(SCc2ccc(Cl)cc2Cl)n1	-36	20	7	-5	1
Cc1cccc(C(=O)Nc2nc3ncccn3c2-c2ccc(C(F)(F)F)cc2)c1	.	.	.	12	.
NC(=O)c1ccc(Cc2ncc(C(F)(F)F)cc2Cl)s1	28	-3	-1	-3	1
CCc1ccc(/C=C/c2c([N+](=O)[O-])c(=O)n(C)c(=O)n2C)cc1	-26	50*	4	-6	-6
COC(=O)[C@]12C[C@H](CC(=O)NCc3ccc(C)o3)C(=O)N(Cc3cccc4ccccc34)C1=C[C@H](C1CCCC1)O[C@@H]2C	.	.	.	-13	.
Cc1n[nH]c(C)c1CCNCc1ccc(OCC(O)CN2CCCCC2)cc1 (centres undefined)	71*	-1	-2	-3	-1
O=C(N/N=C/c1cc([N+](=O)[O-])ccc1O)c1ccncc1	1	92*	-4	7	6
COC(=O)[C@]12C[C@H](CC(=O)N3CCOCC3)C(=O)N(Cc3cccc4ccccc34)C1=C[C@H](C(C)(C)C)O[C@@H]2C	.	.	.	-5	.
COC(=O)[C@@H]1N=C(c2ccc(OC)cc2)O[C@]12C(=O)N(Cc1cn(Cc3ccccc3)nn1)c1cccc(Cl)c12	.	.	.	-37	.
CC(=O)NC(c1ccccc1)c1cc(Cl)c2cccnc2c1O (centres undefined)	105*	79*	-6	-4	-2
N#Cc1ccc(-c2nc3cc(Cl)ccc3c(=O)n2O)cc1	101*	30	-1	8	-7
COC(=O)C1N2C(=O)[C@@H](NC(=O)COc3ccccc3)[C@H]2SC1(C)C (some centres undefined)	-3	96*	3	5	-7
FC(F)(F)c1ccccc1NC(=S)N1CCCC1	-16	-1	-2	2	2
COc1ccccc1C(=O)Nc1nnc(S(=O)(=O)N2CCN(c3ccc(F)cc3)CC2)s1	3	54*	2	-3	-9
CSc1cccc(NC(=S)NC(=O)CCc2ccccc2)c1	-10	60*	3	6	3
CCOC(=O)c1csc(N/N=C2\CCCc3ccccc32)n1	1	50*	10	-3	-5
CCOC(=O)Cc1csc(NC(=O)CSc2nnc(-c3ccncc3)o2)n1	106*	1	-1	1	-4
S=c1[nH]nc(C2CCCCC2)n1/N=C/c1ccccc1Cl	37	18	1	9	-6
SMILES	Calb FLC	SKKanGAS inh	ASAP1 inh	HGIII-sPLA2 inh	ARFGAP1 inh
COC(=O)c1cccc(-n2c(C)cc(/C=C3\SC(=O)NC3=O)c2C)c1	.	.	-2	-16	-16
COc1ccc(C(=O)Nc2ccccc2C(=O)Nc2ccccc2C(=O)O)cc1	81*	26	-2	-58	-6
O=C(Nc1ccc(-c2cccc(F)c2)cc1)C1CCCN(Cc2ccccn2)C1 (centres undefined)	1	52*	-13	-21	12
COc1cc(/C=C2/C(=O)NN(c3ccccc3)C2=O)cc(Br)c1O	-17	1	9	-5	-4
O=C(NCC(c1ccccc1)c1ccccc1)[C@H](Cc1c[nH]c2ccccc12)NC1(C(=O)NC2CCCCC2)CCN(Cc2ccccc2)CC1	.	.	.	-37	.
Clc1ccc([C@H]2OC[C@@]3(CNCCN4CCOCC4)CS[C@H](c4ccc(Cl)cc4)N23)cc1	.	.	.	6	.
CCOc1ccccc1NC(=O)C(=O)N/N=C/c1cc(Br)ccc1O	108*	23	15	3	-3
Cc1ccn2c(=O)nc(SCC(=O)N3CCCCCC3)nc2c1	8	-1	4	0	-7
COc1cc([N+](=O)[O-])cc(/C=N/NC(=O)c2cncc(Br)c2)c1O	-1	94*	5	6	1
Cc1ccc(SCC(=O)Nc2cc([N+](=O)[O-])ccc2O)cc1	87*	18	-9	-13	-15
CCCn1c(=O)c(C(=O)NCCc2ccccc2)c(O)c2ccccc21	-12	9	6	9	2
COc1ccc(NS(=O)(=O)c2ccc3nc(COc4cccc5ccccc45)[nH]c3c2)cc1	32	71*	19	-42	2
CC1(C)CC(N2CCN(c3ccccc3)CC2)=CC(=[N+]2CCCC2)C1	94*	6	-3	6	1
OC[C@@H]1[C@@H](c2ccc(F)cc2)C(c2ccccc2)=NN1c1ccccc1	.	.	5	3	-7
CCOC(=O)Cc1nc(N2CCN(CCO)CC2)c2c(C)c(C(=O)OCC)sc2n1	.	.	.	3	.
Cc1nnc(SCC2=C(C(=O)O)N3C(=O)C(NC(=O)Cn4ncc(Cl)c4C)C3SC2)s1 (centres undefined)	1	106*	-5	7	12
CC(=O)Nc1ccc(C(=O)N/N=C/c2cc(Br)cc(Br)c2O)cc1	61	22	11	13	2
COc1cccc(/C=C/c2ccc3cccc(O)c3n2)c1OC	4	86*	4	7	-8
Cc1ccc(NC(=O)NNC(=O)c2cc3ccccc3cc2O)c(C)c1	82*	5	0	16	-6
CCN(CC)CCNC(=O)c1ccc2c(c1NCCO)C(=O)c1ccccc1C2=O	-4	51*	6	10	9
CN1CCCN(C(=O)CN2C(=O)CC(C)(C)S(=O)(=O)c3ccccc32)CC1	.	.	.	-2	.
C[C@H]1[C@@H](NC(=O)c2cccc(C(F)(F)F)c2)CC[C@@]23CCCN2C(=O)CCC[C@@H]13	.	.	.	-5	.
COc1ccccc1-n1c(C)cc(SC)c(C(C)=O)c1=S	86*	0	-7	0	12

Screening results as filed in PubChem.
